In ChEMBL document CHEMBL1142569, “Two new hepatoprotective stilbene glycosides from Acer mono leaves” (J Nat Prod, 2005) one finds Activity data, which are given here for ten compounds.

The source made the active and inactive calls. The rule behind the calls is not given here.

Test [1] has as its system Hepatocyte. Put plainly: Hepatoprotective activity against H2O2-induced hepatotoxicity in Wistar rat hepatocytes assessed as reduction in glutamic pyruvate transaminase release after 1 hr relative to control. The test is classed as functional, cell-based. The gist of the method: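 Hepatocytes from male Wistar rats were isolated by collagenase perfusion and cultured for one day after plating. Cells were pretreated with or without compound for 1 h, then exposed to 12 mM H2O2 for 1.5 h. GPT released into the medium was measured by the Reitman-Frankel method. Relative protection (%) = 100 × (H2O2-treated − sample)/(H2O2-treated − unchallenged control). Mean ± SD, n = 3.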

The subject of test [2] is Hepatocyte. The test is described as follows: Hepatoprotective activity against H2O2-induced hepatotoxicity in Wistar rat hepatocytes assessed as reduction in glutamic pyruvate transaminase release at 100 uM after 1 hr relative to control. The test is classed as functional, cell-based.

`C[C@@H]1O[C@@H](Oc2c(-c3ccc(O)c(O)c3)oc3cc(O)cc(O)c3c2=O)[C@H](O)[C@H](O)[C@H]1O`: in the test with Hepatocyte [1], the result was inactive.

As for `COc1cc(/C=C/c2ccc(O)cc2)cc(O[C@@H]2O[C@H](CO[C@@H]3OC[C@](O)(CO)[C@H]3O)[C@@H](O)[C@H](O)[C@H]2O)c1`, in the test on Hepatocyte [1], the result was Active.

With `COc1cc(/C=C/c2ccc(O)cc2)cc(O[C@@H]2O[C@H](CO)[C@@H](O)[C@H](O)[C@H]2O)c1`, in the test on Hepatocyte [1], the outcome was Active.

On to `O=c1c(O)c(-c2ccc(O)c(O)c2)oc2cc(O)cc(O)c12`, for which, in the test with Hepatocyte [1], the outcome was Active.

As for `O=C1C[C@@H](c2ccc(O)c(O)c2)Oc2cc(O)cc(O)c21`, in the test on Hepatocyte [1], the result was inactive.

In the case of `O=C1C[C@@H](c2ccc(O)c(O)c2)Oc2cc(O[C@@H]3O[C@H](CO)[C@@H](O)[C@H](O)[C@H]3O)cc(O)c21`, in the test with Hepatocyte [1], the outcome was inactive.

On to `O=C1C[C@@H](c2ccc(O)cc2)Oc2cc(O)cc(O)c21`, for which, in the test with Hepatocyte [1], the result was inactive.

Consider `O=c1ccoc2cc(O[C@@H]3O[C@H](CO)[C@@H](O)[C@H](O)[C@H]3O)cc(O)c12`, for which, in the test with Hepatocyte [1], the outcome was inactive.

Consider `O=C1C[C@@H](c2ccc(O)cc2)Oc2cc(O[C@@H]3O[C@H](CO)[C@@H](O)[C@H](O)[C@H]3O)cc(O)c21`, for which the outcome in the test on Hepatocyte [1] was inactive.

As for `COc1cc(C2Oc3cc([C@H]4Oc5cc(O)cc(O)c5C(=O)[C@@H]4O)ccc3OC2CO)ccc1O` (stereo not given in full), the outcome in the test with Hepatocyte [2] was Active.
